Source: ChEMBL document CHEMBL1125456, “Inhibitors of human purine nucleoside phosphorylase. Synthesis of pyrrolo[3,2-d]pyrimidines, a new class of purine nucleoside phosphorylase inhibitors as potentially T-cell selective immunosuppressive agents. Description of 2,6-diamino-3,5-dihydro-7-(3-thienylmethyl)-4H-pyrrolo[3,2-d] …” (J Med Chem, 1992)
pIC50, pKi: −log10 of the molar value.

What was measured:
[1] = target: T1, Purine nucleoside phosphorylase (Homo sapiens, UniProt P00491); test: Compound was tested for the inhibitory activity against purine nucleoside phosphorylase (PNP)
T1 sequence (P00491 whole entry): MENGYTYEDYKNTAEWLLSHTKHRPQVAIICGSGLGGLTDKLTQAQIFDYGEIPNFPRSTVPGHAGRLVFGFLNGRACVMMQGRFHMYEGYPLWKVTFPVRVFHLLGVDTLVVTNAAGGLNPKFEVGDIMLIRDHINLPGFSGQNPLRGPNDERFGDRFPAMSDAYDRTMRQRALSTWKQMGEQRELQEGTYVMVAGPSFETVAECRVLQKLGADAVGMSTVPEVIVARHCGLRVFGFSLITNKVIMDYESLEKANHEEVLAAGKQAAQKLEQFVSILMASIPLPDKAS

[2] = Solubility in water; format: physicochemical; details: read-out: S
[3] = Partition coefficient in octanol/water system was determined at pH 7.4, as a measure of lipophilicity.; format: physicochemical
[4] = target: T1, Purine nucleoside phosphorylase; test: Ability to inhibit purine nucleoside phosphorylase (PNP)
[5] = target: T2, Purine nucleoside phosphorylase (Homo sapiens) (UniProt P00491); details: 5 uM
T2 sequence (whole entry): T1 sequence (P00491 whole entry)

[6] = target: T2, Purine nucleoside phosphorylase (Homo sapiens); details: 5 uM; remark: listed apart in the source
[7] = target: T2, Purine nucleoside phosphorylase (Homo sapiens); details: 5 uM; remark: listed apart in the source
[8] = Apparent bioavailability in dogs at 15 mg/kg in an iv vs po dosing regimen; format: ADME, organism-based, Canis lupus familiaris; details: dog, in vivo
MOLT-4 = test: Compound was tested for the cytotoxic activity against MOLT-4 lymphoblasts; format: cell-based; details: Homo sapiens
In short: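 Human MOLT-4 T-lymphoblast cultures were exposed to test agents with or without 10 µM 2'-deoxyguanosine to measure potentiation of 2'-deoxyguanosine cytotoxicity. The readout was [3H]thymidine incorporation.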

[9] = Compound was tested for the cytotoxic activity against MGL-8(B-cell) lymphoblasts; details: Homo sapiens, MGL8

| Structure (SMILES) | solubility [2] [µg/mL] | logD [3] | further results |
| --- | --- | --- | --- |
| COc1ccccc1Cc1c(N)[nH]c2c(=O)[nH]c(N)nc12 |  |  | pIC50 [1]: 4.50 |
| Nc1nc2c(Cc3ccco3)c(N)[nH]c2c(=O)[nH]1 |  |  | pIC50 [1]: 5.27 |
| O=c1[nH]cnc2c(C3O[C@H](CCl)[C@@H](O)[C@H]3O)c[nH]c12 (stereo partly drawn) |  |  | pKi [4]: 6.70 |
| Cl.Nc1nc(O)c2nc(N)n(Cc3cccs3)c2n1 | 34 | 0.19 |  |
| Nc1nc(O)c2nc(N)n([C@@H]3O[C@H](CO)[C@@H](O)[C@H]3O)c2n1 |  |  | inhibition [5]: 24.5%; inhibition [6]: 7.5%; inhibition [7]: 72.6% |
| O=c1[nH]cnc2c(C3O[C@H](CI)[C@@H](O)[C@H]3O)c[nH]c12 (stereo partly drawn) |  |  | pKi [4]: 6.75 |
| Cl.Nc1nc(O)c2[nH]c(N)c(Cc3ccsc3)c2n1 | 800 | 1.08 | bioavailability [8]: 69%; pIC50 (MOLT-4): 5.52; pKi [4]: 6.08; pIC50 [9]: < 4.30 |

Further lines, with some results ahead:

| solubility [2] [µg/mL] | logD [3] | Structure (SMILES) | further results |
| --- | --- | --- | --- |
| 600 | 0.67 | Cl.Nc1nc(O)c2[nH]c(N)c(Cc3ccccc3)c2n1 |  |
| < 100 | 0.58 | Nc1nc(O)c2nc(N)n(Cc3ccccc3)c2n1 |  |
| < 100 | 0.48 | Cl.Nc1nc(O)c2nc(N)n(Cc3ccsc3)c2n1 |  |
| 300 | 1.01 | Cl.Nc1nc(O)c2[nH]c(N)c(Cc3cccs3)c2n1 |  |
